# Assay results published in ChEMBL document CHEMBL5724801, “EUbOPEN Chemogenomics Library - Multiplex” (2024).
# Values joined by “and” are separate entries in the source; they are usually repeats but may differ in a detail not shown here. Equal entries are not always repeated.
# System: Fibroblast
# Experiment: Multiplex assay against human fibroblast
# Type: toxicity, cell-based
# Procedure, shortened: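 Cells stained live at seeding with Hoechst33342, BioTracker Green Microtubule Cytoskeleton Dye, MitoTracker Red and Annexin V Alexa Fluor 680 were imaged on a CQ1 microscope at 37°C and 5% CO2 after compound addition. Their classification by CellPathfinder machine-learning gating ran from Hoechst high-intensity objects versus normal cells, to healthy, pyknosed or fragmented nuclei among normal cells, to mitotic or apoptotic among pyknosed cells. Tubulin, mitochondrial-mass and membrane-permeability phenotypes are per cents of healthy-nucleus cells.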
# [1] = 12 h, 1 µM, compound concentration 1 uM
# [2] = 12 h, 10 µM, compound concentration 10 uM
# [3] = 24 h, 1 µM, compound concentration 1 uM
# [4] = 24 h, 10 µM, compound concentration 10 uM
# [5] = 48 h, 1 µM, compound concentration 1 uM
# [6] = 48 h, 10 µM, compound concentration 10 uM
compound,measurement,setting,value
O=C(NCC(=O)N1CC[C@H](N[C@H]2CC[C@@](O)(c3ccc(-c4ncccn4)cn3)CC2)C1)c1cccc(C(F)(F)F)c1 [PF-4136309],Population Apoptotic (%),[1],53% and 22%
same,Population Fragmented Nuclei (%),[1],13% and 25%
same,Population Healthy Nuclei (%),[1],63% and 52%
same,Population Hoechst High Intensity Objects (%),[1],2% and 5%
same,Population Mitochondria Different-Phenotype (%),[1],4% and 7%
same,Population Mitotic Cells (%),[1],46% and 77%
same,Population Normal (%),[1],97% and 94%
same,Population Pyknosed Nuclei (%),[1],23% and 21%
same,Population Tubulin-Different-Phenotype (%),[1],28% and 60%
same,Total Cell Count,[1],142 and 152
same,Population Apoptotic (%),[2],60% and 25%
same,Population Fragmented Nuclei (%),[2],18% and 24%
same,Population Healthy Nuclei (%),[2],69% and 52%
same,Population Hoechst High Intensity Objects (%),[2],2% and 5%
same,Population Membrane Permeable-Phenotype (%),[2],0% and 4%
same,Population Mitochondria Different-Phenotype (%),[2],11% and 6%
same,Population Mitotic Cells (%),[2],40% and 75%
same,Population Normal (%),[2],97% and 94%
same,Population Pyknosed Nuclei (%),[2],12% and 23%
same,Population Tubulin-Different-Phenotype (%),[2],46% and 44%
same,Total Cell Count,[2],210 and 128
same,Population Apoptotic (%),[3],61% and 45%
same,Population Fragmented Nuclei (%),[3],14% and 33%
same,Population Healthy Nuclei (%),[3],60% and 52%
same,Population Hoechst High Intensity Objects (%),[3],2% and 4%
same,Population Mitochondria Different-Phenotype (%),[3],4% and 1%
same,Population Mitotic Cells (%),[3],38% and 55%
same,Population Normal (%),[3],97% and 95%
same,Population Pyknosed Nuclei (%),[3],25% and 14%
same,Population Tubulin-Different-Phenotype (%),[3],32% and 52%
same,Total Cell Count,[3],139 and 148
same,Population Apoptotic (%),[4],36% and 30%
same,Population Fragmented Nuclei (%),[4],15% and 29%
same,Population Healthy Nuclei (%),[4],72% and 48%
same,Population Hoechst High Intensity Objects (%),[4],3% and 2%
same,Population Membrane Permeable-Phenotype (%),[4],0% and 6%
same,Population Mitochondria Different-Phenotype (%),[4],10% and 4%
same,Population Mitotic Cells (%),[4],63% and 70%
same,Population Normal (%),[4],96% and 97%
same,Population Pyknosed Nuclei (%),[4],11% and 22%
same,Population Tubulin-Different-Phenotype (%),[4],34% and 52%
same,Total Cell Count,[4],203 and 139
same,Population Apoptotic (%),[5],58% and 50%
same,Population Fragmented Nuclei (%),[5],26% and 36%
same,Population Healthy Nuclei (%),[5],49%
same,Population Hoechst High Intensity Objects (%),[5],2% and 4%
same,Population Membrane Permeable-Phenotype (%),[5],2% and 7%
same,Population Mitochondria Different-Phenotype (%),[5],2% and 4%
same,Population Mitotic Cells (%),[5],41% and 50%
same,Population Normal (%),[5],97% and 95%
same,Population Pyknosed Nuclei (%),[5],24% and 13%
same,Population Tubulin-Different-Phenotype (%),[5],27% and 46%
same,Total Cell Count,[5],149 and 137
same,Population Apoptotic (%),[6],47% and 63%
same,Population Fragmented Nuclei (%),[6],18% and 31%
same,Population Healthy Nuclei (%),[6],72% and 52%
same,Population Hoechst High Intensity Objects (%),[6],6%
same,Population Membrane Permeable-Phenotype (%),[6],0% and 6%
same,Population Mitochondria Different-Phenotype (%),[6],15% and 6%
same,Population Mitotic Cells (%),[6],52% and 36%
same,Population Normal (%),[6],93%
same,Population Pyknosed Nuclei (%),[6],9% and 15%
same,Population Tubulin-Different-Phenotype (%),[6],47% and 54%
same,Total Cell Count,[6],195 and 129
COc1cc2nc(N3CCN(C(=O)c4ccco4)CC3)nc(N)c2cc1OC.Cl [PRAZOSIN HYDROCHLORIDE],Population Apoptotic (%),[1],38% and 49%
same,Population Fragmented Nuclei (%),[1],22% and 20%
same,Population Healthy Nuclei (%),[1],57% and 52%
same,Population Hoechst High Intensity Objects (%),[1],1% and 4%
same,Population Membrane Permeable-Phenotype (%),[1],1% and 5%
same,Population Mitochondria Different-Phenotype (%),[1],1% and 7%
same,Population Mitotic Cells (%),[1],61% and 50%
same,Population Normal (%),[1],98% and 95%
same,Population Pyknosed Nuclei (%),[1],19% and 27%
same,Population Tubulin-Different-Phenotype (%),[1],26% and 46%
same,Total Cell Count,[1],174 and 194
same,Population Apoptotic (%),[2],44% and 31%
same,Population Fragmented Nuclei (%),[2],23% and 35%
same,Population Healthy Nuclei (%),[2],64% and 42%
same,Population Hoechst High Intensity Objects (%),[2],1% and 5%
same,Population Membrane Permeable-Phenotype (%),[2],0% and 9%
same,Population Mitochondria Different-Phenotype (%),[2],7% and 3%
same,Population Mitotic Cells (%),[2],56% and 68%
same,Population Normal (%),[2],98% and 94%
same,Population Pyknosed Nuclei (%),[2],12% and 21%
same,Population Tubulin-Different-Phenotype (%),[2],49% and 65%
same,Total Cell Count,[2],198 and 155
same,Population Apoptotic (%),[3],50% and 45%
same,Population Fragmented Nuclei (%),[3],20%
same,Population Healthy Nuclei (%),[3],63% and 57%
same,Population Hoechst High Intensity Objects (%),[3],2% and 7%
same,Population Membrane Permeable-Phenotype (%),[3],0% and 12%
same,Population Mitochondria Different-Phenotype (%),[3],2% and 3%
same,Population Mitotic Cells (%),[3],50% and 54%
same,Population Normal (%),[3],97% and 92%
same,Population Pyknosed Nuclei (%),[3],15% and 21%
same,Population Tubulin-Different-Phenotype (%),[3],28% and 58%
same,Total Cell Count,[3],181 and 185
same,Population Apoptotic (%),[4],46% and 61%
same,Population Fragmented Nuclei (%),[4],23% and 35%
same,Population Healthy Nuclei (%),[4],69% and 49%
same,Population Hoechst High Intensity Objects (%),[4],3% and 7%
same,Population Membrane Permeable-Phenotype (%),[4],0% and 10%
same,Population Mitochondria Different-Phenotype (%),[4],6% and 11%
same,Population Mitotic Cells (%),[4],53% and 38%
same,Population Normal (%),[4],96% and 92%
same,Population Pyknosed Nuclei (%),[4],6% and 15%
same,Population Tubulin-Different-Phenotype (%),[4],45% and 73%
same,Total Cell Count,[4],201 and 152
same,Population Apoptotic (%),[5],52% and 66%
same,Population Fragmented Nuclei (%),[5],24% and 29%
same,Population Healthy Nuclei (%),[5],62% and 56%
same,Population Hoechst High Intensity Objects (%),[5],3%
same,Population Membrane Permeable-Phenotype (%),[5],0% and 8%
same,Population Mitochondria Different-Phenotype (%),[5],1% and 6%
same,Population Mitotic Cells (%),[5],47% and 33%
same,Population Normal (%),[5],96%
same,Population Pyknosed Nuclei (%),[5],13% and 14%
same,Population Tubulin-Different-Phenotype (%),[5],22% and 57%
same,Total Cell Count,[5],182 and 197
same,Population Apoptotic (%),[6],66% and 46%
same,Population Fragmented Nuclei (%),[6],25% and 42%
same,Population Healthy Nuclei (%),[6],68% and 49%
same,Population Hoechst High Intensity Objects (%),[6],1% and 5%
same,Population Membrane Permeable-Phenotype (%),[6],0% and 5%
same,Population Mitochondria Different-Phenotype (%),[6],4% and 5%
same,Population Mitotic Cells (%),[6],33% and 53%
same,Population Normal (%),[6],98% and 94%
same,Population Pyknosed Nuclei (%),[6],6% and 8%
same,Population Tubulin-Different-Phenotype (%),[6],32% and 48%
same,Total Cell Count,[6],201 and 170
